Results published in ChEMBL document CHEMBL1255290, “Characterization of a novel human immunodeficiency virus type 1 protease inhibitor, A-790742” (Antimicrob Agents Chemother, 2008).

Key:
[1] = test system: Human immunodeficiency virus 1; assay: (§1) Antiviral activity against HIV1 RF infected in human MT4 cells derived from 13 viral passages with 340 nM A-790742 harboring protease M46I, L63P, A71V, V82G mutation assessed as reduction in viral cytopathogenicity treated 1 hr post infection measured 5 days post infection by MTT assay relative to wild type HIV1 RF; format: functional
Method in brief: (§2)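 Selection: MT-4 cells infected with parental pNL4-3 or RF (MOI 0.003, 2 h), then passaged under rising selecting drug whenever supernatant p24 (ELISA) exceeded 10 ng/ml. Passage viruses titred by TCID50 (Spearman-Karber). Assay: 10^6 MT-4 cells infected at MOI 0.003 for 1 h, washed, and seeded at 10^4 cells/well with eight serial dilutions, triplicate, 0.5% DMSO final. Day-5 MTT read-out; EC50 fold-change versus parental wild type.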

[2] = test system: Human immunodeficiency virus 1; assay: Antiviral activity against wild-type HIV1 pNL4-3 infected in human MT4 cells assessed as reduction in viral cytopathogenicity treated 1 hr post infection measured 5 days post infection in presence of 50% human serum by MTT assay; format: functional, organism-based; conditions: Human immunodeficiency virus 1, pNL4-3, MT4
[3] = test system: Human immunodeficiency virus 1; assay: as §1, with “10” for “13”, “160” for “340”, “protease” for “protease M46I, L63P,”; format: functional; method in brief: as §2
[4] = test system: Human immunodeficiency virus 1; assay: as §1, with “15” for “13”, “500” for “340”; format: functional; method in brief: as §2
[5] = test system: Human immunodeficiency virus 1; assay: Antiviral activity against HIV1 isolate 4 infected in human MT4 cells obtained from protease inhibitor-resistant patient harboring protease N37T, M46I, Q58E, I64V, T74K, V77I, V82F, L90M mutation derived from viral passages with Lopinavir assessed as reduction in viral cytopathogenicity treated 1 hr post infection measured 5 days post infection by MTT assay relative to wild type HIV1 pNL4-3; format: functional
[6] = test system: Human immunodeficiency virus 1; assay: as §1, with “pNL4-3” for “RF”, “18” for “13”, “900” for “340”, “L33F, K45I, A71A/V, V77V/I, V82L, I84V” for “M46I, L63P, A71V, V82G”; format: functional; method in brief: as §2
[7] = test system: Human immunodeficiency virus 1; assay: Antiviral activity against HIV1 isolate 7 infected in human MT4 cells obtained from protease inhibitor-resistant patient harboring protease L10I, M46M/L, G48V, I54V, L63P, A71V, I72M, V77I, V82A, L90M, I93L mutation derived from viral passages with Lopinavir assessed as reduction in viral cytopathogenicity treated 1 hr post infection measured 5 days post infection by MTT assay relative to wild …; format: functional
[8] = test system: Human immunodeficiency virus 1; assay: (§3) Antiviral activity against HIV1 P21 infected in human MT4 cells derived from viral passages with A-790742 harboring protease L23I, L33F, K45I, A71A/V, V77I, V82L, and I84V mutation assessed as reduction in viral cytopathogenicity treated 1 hr post infection measured 5 days post infection by MTT assay relative to wild type HIV1 pNL4-3; format: functional
Method in brief: (§4)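 For the assay, 10⁶ MT-4 cells were infected at MOI 0.003, washed after 1 h, and plated at 10⁴ cells/well with eight serial compound dilutions in triplicate (0.5% DMSO final). MTT cytopathic read-out at day 5; EC50 from dose-response fitting.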

[9] = test system: Human immunodeficiency virus 1; assay: Antiviral activity against HIV1 isolate 9 infected in human MT4 cells obtained from protease inhibitor-resistant patient harboring protease L10I, I15I/V, K20R, L33F, E35D, M36I, N37D, R41K, K43I, M46I, I54V, I62V, L63P, A71T, I72T, V82A, I84V, L90M, I93L mutation derived from viral passages with Lopinavir assessed as reduction in viral cytopathogenicity treated 1 hr post infection measured 5 days …; format: functional
[10] = test system: Human immunodeficiency virus 1; assay: as §3, with “pNL4-3” for “P21”, “from 7” for “from”, “with 32 nM” for “with”, “protease” for “protease L23I, L33F, K45I, A71A/V, V77I, V82L, and”; format: functional; method in brief: as §2
[11] = test system: Human immunodeficiency virus 1; assay: as §3, with “P9” for “P21”, “V82V/L” for “L23I, L33F, K45I, A71A/V, V77I, V82L,”; format: functional; method in brief: as §4
[12] = test system: Human immunodeficiency virus 1; assay: Antiviral activity against HIV1 clone3 infected in HEK293 cells harboring A-790742-selected protease L33F, K45I, V82L, and I84V mutation assessed as reduction in viral replication by luciferase reporter gene assay relative to wild type HIV1 pNL4-3; format: functional
Method in brief: (§5)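 Single-cycle assay: HEK-293 cells were cotransfected with luciferase-reporter HIV-1 protease clones plus a VSV-G expression vector. After 4 h, cells were replated at 2 × 10⁴/well over serial inhibitor dilutions in triplicate. Pseudovirus collected at 48 h infected fresh HEK-293 (10⁴/well). Luciferase read 48 h later gave % inhibition versus untreated and EC50. Fold change against WT pNL4-3-Luc (clones 1-4) or RF-Luc (clone 5) is the mean of three experiments.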

[13] = test system: Human immunodeficiency virus 1; assay: Antiviral activity against HIV1 clone1 infected in HEK293 cells harboring A-790742-selected protease I84V mutation assessed as reduction in viral replication by luciferase reporter gene assay relative to wild type HIV1 pNL4-3; format: functional; method in brief: as §5
[14] = test system: Human immunodeficiency virus 1; assay: Antiviral activity against HIV1 isolate 3 infected in human MT4 cells obtained from protease inhibitor-resistant patient harboring protease L10I, E35D, N37D, […], I54V, L63P, A71V, T74P, I84V, L90M, I93L mutation derived from viral passages with Lopinavir assessed as reduction in viral cytopathogenicity treated 1 hr post infection measured 5 days post infection by MTT assay relative to wild type …; format: functional
[15] = test system: Human immunodeficiency virus 1; assay: as §3, with “pNL4-3” for “P21”, “from 6” for “from”, “with 16 nM” for “with”, “protease” for “protease L23I, L33F, K45I, A71A/V, V77I, V82L, and”; format: functional; method in brief: as §2
[16] = test system: Human immunodeficiency virus 1; assay: Antiviral activity against HIV1 isolate 13 infected in human MT4 cells obtained from protease inhibitor-resistant patient harboring protease L10I, K14R, L33F, E34Q, R41K, K45R, M46I, I50V, K55R, L63P, A71V, G73T, V77I, V82A, L90M, I93L mutation derived from viral passages with Lopinavir assessed as reduction in viral cytopathogenicity treated 1 hr post infection measured 5 days post infection by …; format: functional
[17] = test system: Human immunodeficiency virus 1; assay: Antiviral activity against HIV1 isolate 11 infected in human MT4 cells obtained from protease inhibitor-resistant patient harboring protease L10I, I15V, K20R, E21Q, E35D, M36I, N37D, R41K, M46L, I54V, I62V, L63P, A71V, T74D, P79A, V82T, I84V, I85V, L90M, I93L mutation derived from viral passages with Lopinavir assessed as reduction in viral cytopathogenicity treated 1 hr post infection measured …; format: functional
[18] = test system: Human immunodeficiency virus 1; assay: as §3, with “pNL4-3” for “P21”, “from 13” for “from”, “with 400 nM” for “with”, “protease” for “protease L23I, L33F, K45I, A71A/V, V77I,”, “V82L,” for “V82L, and”; format: functional; method in brief: as §2
[19] = test system: Human immunodeficiency virus 1; assay: Antiviral activity against HIV1 clone2 infected in HEK293 cells harboring A-790742-selected protease V82L mutation assessed as reduction in viral replication by luciferase reporter gene assay relative to wild type HIV1 pNL4-3; format: functional; method in brief: as §5
[20] = test system: Human immunodeficiency virus 1; assay: Antiviral activity against wild-type HIV1 RF infected in human MT4 cells assessed as reduction in viral cytopathogenicity treated 1 hr post infection measured 5 days post infection in absence of human serum by MTT assay; format: functional, organism-based; conditions: Human immunodeficiency virus 1, RF; method in brief: as §4
[21] = test system: Human immunodeficiency virus 1; assay: as §3, with “pNL4-3” for “P21”, “from 10” for “from”, “with 140 nM” for “with”, “V82V/L” for “L23I, L33F, K45I, A71A/V, V77I, V82L,”; format: functional; method in brief: as §2
[22] = test system: Human immunodeficiency virus 1; assay: as §3, with “pNL4-3” for “P21”, “from 9” for “from”, “with 80 nM” for “with”, “V82V/L” for “L23I, L33F, K45I, A71A/V, V77I, V82L,”; format: functional; method in brief: as §2
[23] = test system: Human immunodeficiency virus 1; assay: Antiviral activity against HIV1 isolate 5 infected in human MT4 cells obtained from protease inhibitor-resistant patient harboring protease L10F, I15V, M46I, L63P, A71V, I72L, V82T, I84V, I85V, L90M mutation derived from viral passages with Lopinavir assessed as reduction in viral cytopathogenicity treated 1 hr post infection measured 5 days post infection by MTT assay relative to wild type HIV1 …; format: functional
[24] = test system: Human immunodeficiency virus 1; assay: Antiviral activity against HIV1 A17 infected in human MT4 cells harboring protease L10F, V32I, M46I, I47V, Q58E, and I84V mutation derived from viral passages with Lopinavir assessed as reduction in viral cytopathogenicity treated 1 hr post infection measured 5 days post infection by MTT assay; format: functional, organism-based; conditions: Human immunodeficiency virus 1, A17, MT4; method in brief: as §4
[25] = test system: Human immunodeficiency virus 1; assay: as §3, with “P15” for “P21”, “L33L/F,” for “L23I, L33F,”, “K45I,” for “K45I, A71A/V, V77I,”; format: functional; method in brief: as §4
[26] = test system: Human immunodeficiency virus 1; assay: as §3, with “pNL4-3” for “P21”, “from 8” for “from”, “with 50 nM” for “with”, “V82V/L,” for “L23I, L33F, K45I, A71A/V, V77I, V82L, and”; format: functional; method in brief: as §2
[27] = test system: Human immunodeficiency virus 1; assay: Antiviral activity against HIV1 clone5 infected in HEK293 cells harboring A-790742-selected protease L63P, A71V, and V82G mutation assessed as reduction in viral replication by luciferase reporter gene assay relative to wild type HIV1 RF; format: functional; method in brief: as §5
[28] = test system: Human immunodeficiency virus 1; assay: Antiviral activity against HIV1 clone4 infected in HEK293 cells harboring A-790742-selected protease L33F, A71V, G73S, V77I, V82L, and I84V mutation assessed as reduction in viral replication by luciferase reporter gene assay relative to wild type HIV1 pNL4-3; format: functional; method in brief: as §5
[29] = test system: Human immunodeficiency virus 1; assay: Antiviral activity against HIV1 isolate 6 infected in human MT4 cells obtained from protease inhibitor-resistant patient harboring protease L10I, L24I, M46I, I54V, K55R, Q58E, L63P, I64V, A71V, V82A, T91A mutation derived from viral passages with Lopinavir assessed as reduction in viral cytopathogenicity treated 1 hr post infection measured 5 days post infection by MTT assay relative to wild type …; format: functional

COC(=O)N[C@H](C(=O)N[C@H](Cc1ccc(-c2ccccn2)cc1)C[C@H](O)[C@H](Cc1ccccc1)NC(=O)[C@@H](N1CCN(Cc2cccc(C(C)(C)O)n2)C1=O)C(C)(C)C)C(C)(C)C
Ratio EC50 [1]: 68 | EC50 [2]: 0.02 µM | Ratio EC50 [3]: 32 | Ratio EC50 [4]: 100 | Ratio EC50 [5]: 1 | Ratio EC50 [6]: 300 | Ratio EC50 [7]: 2 | Ratio EC50 [8]: >2500 | Ratio EC50 [9]: 6 | Ratio EC50 [10]: 10.7 | Ratio EC50 [11]: 13 | Ratio EC50 [12]: 23 | Ratio EC50 [13]: 2 | Ratio EC50 [14]: 33 | Ratio EC50 [15]: 5.3 | Ratio EC50 [16]: 2 | Ratio EC50 [17]: 11 | Ratio EC50 [18]: 133.3 | Ratio EC50 [19]: 22 | EC50 [20]: 0.005 µM | Ratio EC50 [21]: 46.7 | Ratio EC50 [22]: 26.7 | Ratio EC50 [23]: 2 | EC50 [24]: 0.01 µM | Ratio EC50 [25]: 29 | Ratio EC50 [26]: 16.7 | Ratio EC50 [27]: 72 | Ratio EC50 [28]: 158 | Ratio EC50 [29]: 1
